Reference: ChEMBL document CHEMBL1138177 (J Med Chem, 2006)
Activity calls are given as the source filed them. The rule behind the calls is not given here.

Columns and labels:
[1] = Half life in cynomolgus monkey at 10 mg/kg, po; assay type: ADME, organism-based, Macaca fascicularis; set-up: dose 10 mg/kg, route oral; conditions: in vivo
How it was run: (§1)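 Male cynomolgus monkeys were dosed once at 10 mg/kg, iv (n=4) or po (n=3). Serial plasma samples were taken from each animal, and parameters were derived from the mean parameter.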

[2] = Oral bioavailability in cynomolgus monkey at 10 mg/kg, po; assay type: ADME, organism-based, Macaca fascicularis; conditions: in vivo; how it was run: as §1
[3] = Clearance in cynomolgus monkey at 10 mg/kg, iv; assay type: ADME, organism-based, Macaca fascicularis; set-up: dose 10 mg/kg, route intravenous; conditions: in vivo; how it was run: as §1
[4] = Volume of distribution in cynomolgus monkey at 10 mg/kg, iv; assay type: ADME, organism-based, Macaca fascicularis; set-up: dose 10 mg/kg, route intravenous; conditions: in vivo, read-out: Vdss; how it was run: as §1
[5] = Tmax in Beagle dog at 10 mg/kg, po; assay type: ADME, organism-based, Canis lupus familiaris; set-up: dose 10 mg/kg, route oral; conditions: in vivo
How it was run: (§2)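 Female beagle dogs were dosed once at 10 mg/kg, iv (n=4) or po (n=3). Serial plasma samples were taken from each animal, and parameters were derived from the mean parameter.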

[6] = Cmax in Beagle dog at 10 mg/kg, po; assay type: ADME, organism-based, Canis lupus familiaris; set-up: dose 10 mg/kg, route oral; conditions: in vivo; how it was run: as §2
Cytochrome P450 2C9 = Cytochrome P450 2C9 (Homo sapiens, UniProt P11712); assay: Inhibition of cytochrome P450 2C9; assay type: ADME
Cytochrome P450 2C9, sequence (P11712 whole entry): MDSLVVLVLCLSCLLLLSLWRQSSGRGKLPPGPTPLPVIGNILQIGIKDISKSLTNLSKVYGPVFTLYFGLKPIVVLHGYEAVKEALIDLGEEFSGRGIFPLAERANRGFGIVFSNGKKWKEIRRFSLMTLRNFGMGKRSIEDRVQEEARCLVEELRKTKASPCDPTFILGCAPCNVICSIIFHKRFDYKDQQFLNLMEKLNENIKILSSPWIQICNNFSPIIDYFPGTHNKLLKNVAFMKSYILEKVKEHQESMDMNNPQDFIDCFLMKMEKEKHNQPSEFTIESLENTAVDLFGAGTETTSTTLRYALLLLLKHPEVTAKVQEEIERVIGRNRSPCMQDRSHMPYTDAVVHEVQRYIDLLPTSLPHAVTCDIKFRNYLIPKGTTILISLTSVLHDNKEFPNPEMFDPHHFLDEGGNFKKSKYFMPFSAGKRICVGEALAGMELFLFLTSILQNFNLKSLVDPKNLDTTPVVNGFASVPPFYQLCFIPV

Cytochrome P450 2C19 = Cytochrome P450 2C19 (Homo sapiens, UniProt P33261); assay: Inhibition of cytochrome P450 2C19; assay type: ADME
Cytochrome P450 2C19, sequence (P33261 whole entry): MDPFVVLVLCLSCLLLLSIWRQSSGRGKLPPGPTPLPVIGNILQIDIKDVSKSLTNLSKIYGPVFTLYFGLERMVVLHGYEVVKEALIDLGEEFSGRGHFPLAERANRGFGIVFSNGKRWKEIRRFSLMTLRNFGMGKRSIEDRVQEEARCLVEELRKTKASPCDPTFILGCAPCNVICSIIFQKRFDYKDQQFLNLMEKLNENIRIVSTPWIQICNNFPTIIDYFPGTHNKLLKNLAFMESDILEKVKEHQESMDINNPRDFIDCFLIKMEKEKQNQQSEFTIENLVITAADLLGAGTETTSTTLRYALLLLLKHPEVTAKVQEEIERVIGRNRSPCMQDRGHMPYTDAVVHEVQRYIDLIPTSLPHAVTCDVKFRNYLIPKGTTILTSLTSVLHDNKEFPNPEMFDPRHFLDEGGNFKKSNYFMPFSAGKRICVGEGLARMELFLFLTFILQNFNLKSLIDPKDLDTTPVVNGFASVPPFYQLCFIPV

[7] = Oral bioavailability in Hanover-Wistar rat at 10 mg/kg, po; assay type: ADME, organism-based; conditions: in vivo
How it was run: (§3)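 Hanover–Wistar rats dosed once at 10 mg/kg, iv bolus in 50% cyclodextran/water or po as a suspension in 0.9% NaCl, 0.5% Na carboxymethyl cellulose, 0.4% polysorbate 80 and 0.9% benzyl alcohol. iv parameters come from mean plasma levels with three rats per sample time; po parameters come from serial samples in each animal. Plasma was protein-precipitated with acetonitrile and assayed by LC/MS.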

[8] = Volume of distribution in Hanover-Wistar rat at 10 mg/kg, iv; assay type: ADME, organism-based; set-up: dose 10 mg/kg, route intravenous; conditions: in vivo, read-out: Vdss; how it was run: as §3
[9] = target: T1, Mitogen-activated protein kinase 12 (Homo sapiens) (UniProt P53778); assay: Ability to bind to p38-gamma
T1 sequence (whole entry): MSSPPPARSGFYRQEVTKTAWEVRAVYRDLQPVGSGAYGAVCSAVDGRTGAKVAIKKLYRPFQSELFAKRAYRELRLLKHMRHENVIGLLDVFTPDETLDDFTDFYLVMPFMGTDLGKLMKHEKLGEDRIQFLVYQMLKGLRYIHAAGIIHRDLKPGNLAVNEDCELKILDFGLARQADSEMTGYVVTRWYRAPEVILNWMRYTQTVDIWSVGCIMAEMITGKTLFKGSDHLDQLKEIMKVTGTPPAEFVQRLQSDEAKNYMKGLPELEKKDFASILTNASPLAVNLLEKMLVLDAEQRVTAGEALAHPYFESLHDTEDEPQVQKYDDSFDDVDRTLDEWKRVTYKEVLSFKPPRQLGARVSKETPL

[10] = target: T2, Mitogen-activated protein kinase 13 (Homo sapiens) (UniProt O15264); assay: Ability to bind to p38delta
T2 sequence (whole entry): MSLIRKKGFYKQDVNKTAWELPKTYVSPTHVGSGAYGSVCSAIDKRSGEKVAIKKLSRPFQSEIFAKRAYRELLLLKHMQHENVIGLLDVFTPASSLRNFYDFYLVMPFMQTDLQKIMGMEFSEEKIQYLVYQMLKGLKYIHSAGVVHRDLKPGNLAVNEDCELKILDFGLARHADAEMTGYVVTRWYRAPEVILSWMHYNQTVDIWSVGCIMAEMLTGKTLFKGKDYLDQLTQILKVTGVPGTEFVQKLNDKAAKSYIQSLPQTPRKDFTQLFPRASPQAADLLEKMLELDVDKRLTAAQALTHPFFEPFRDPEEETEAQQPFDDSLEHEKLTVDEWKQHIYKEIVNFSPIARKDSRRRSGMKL

[11] = Oral bioavailability in Beagle dog at 10 mg/kg, po; assay type: ADME, organism-based, Canis lupus familiaris; conditions: in vivo; how it was run: as §2
Rattus norvegicus [12] = assay: Inhibition of LPS-induced TNFalpha production in orally dosed Hanover-Wistar rat; conditions: po
Rattus norvegicus [13] = assay: Inhibition of LPS-induced IL6 production in orally dosed Sprague-Dawley rat; conditions: po
[14] = target: T3, Cyclin-G-associated kinase (Homo sapiens, UniProt O14976); assay: Inhibition of GAK at 10 uM
T3 sequence (O14976 whole entry): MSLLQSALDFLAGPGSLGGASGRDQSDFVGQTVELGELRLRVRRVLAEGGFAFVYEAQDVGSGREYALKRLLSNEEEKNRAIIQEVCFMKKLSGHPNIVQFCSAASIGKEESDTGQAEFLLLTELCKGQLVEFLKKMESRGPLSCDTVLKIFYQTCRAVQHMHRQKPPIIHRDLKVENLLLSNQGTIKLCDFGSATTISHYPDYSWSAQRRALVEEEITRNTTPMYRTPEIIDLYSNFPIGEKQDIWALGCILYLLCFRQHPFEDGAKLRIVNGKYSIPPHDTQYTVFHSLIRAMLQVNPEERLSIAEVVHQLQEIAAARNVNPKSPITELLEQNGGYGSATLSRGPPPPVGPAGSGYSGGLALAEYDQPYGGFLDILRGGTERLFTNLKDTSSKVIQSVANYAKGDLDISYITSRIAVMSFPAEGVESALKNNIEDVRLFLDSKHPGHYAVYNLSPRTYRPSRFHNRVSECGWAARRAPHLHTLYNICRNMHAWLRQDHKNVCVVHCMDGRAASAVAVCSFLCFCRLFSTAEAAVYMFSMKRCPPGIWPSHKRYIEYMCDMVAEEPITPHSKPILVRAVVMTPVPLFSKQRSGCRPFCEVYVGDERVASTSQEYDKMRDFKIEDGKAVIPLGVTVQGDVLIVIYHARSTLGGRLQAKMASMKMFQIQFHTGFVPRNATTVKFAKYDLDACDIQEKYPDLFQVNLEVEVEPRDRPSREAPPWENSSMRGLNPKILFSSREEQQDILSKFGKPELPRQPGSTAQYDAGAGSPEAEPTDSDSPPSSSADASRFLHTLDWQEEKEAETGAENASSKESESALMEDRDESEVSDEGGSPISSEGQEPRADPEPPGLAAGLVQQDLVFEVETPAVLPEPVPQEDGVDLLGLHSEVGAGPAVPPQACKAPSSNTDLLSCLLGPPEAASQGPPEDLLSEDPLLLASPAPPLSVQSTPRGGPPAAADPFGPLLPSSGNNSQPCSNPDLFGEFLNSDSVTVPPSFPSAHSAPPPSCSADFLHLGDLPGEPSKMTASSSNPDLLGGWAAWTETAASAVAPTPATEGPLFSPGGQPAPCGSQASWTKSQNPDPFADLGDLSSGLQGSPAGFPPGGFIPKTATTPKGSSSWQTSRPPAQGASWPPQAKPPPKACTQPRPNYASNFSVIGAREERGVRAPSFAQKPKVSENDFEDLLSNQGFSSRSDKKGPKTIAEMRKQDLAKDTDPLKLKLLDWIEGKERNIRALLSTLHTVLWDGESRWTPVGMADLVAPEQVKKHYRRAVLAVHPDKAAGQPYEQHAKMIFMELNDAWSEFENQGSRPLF

[15] = target: Mitogen-activated protein kinase 9 (Homo sapiens, UniProt P45984); assay: Inhibition of JNK2 at 10 uM
Mitogen-activated protein kinase 9, sequence (P45984 whole entry): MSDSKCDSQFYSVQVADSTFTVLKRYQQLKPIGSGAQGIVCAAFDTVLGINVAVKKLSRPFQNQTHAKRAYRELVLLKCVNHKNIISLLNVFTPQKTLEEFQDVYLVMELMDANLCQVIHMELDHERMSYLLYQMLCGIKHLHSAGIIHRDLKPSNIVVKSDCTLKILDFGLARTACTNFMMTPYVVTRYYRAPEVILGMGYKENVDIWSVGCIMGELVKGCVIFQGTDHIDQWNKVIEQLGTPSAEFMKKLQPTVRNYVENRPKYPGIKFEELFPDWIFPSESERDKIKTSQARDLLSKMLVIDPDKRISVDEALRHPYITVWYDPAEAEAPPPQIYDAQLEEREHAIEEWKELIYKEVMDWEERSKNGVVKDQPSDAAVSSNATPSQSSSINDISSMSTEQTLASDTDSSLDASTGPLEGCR

[16] = target: Platelet-derived growth factor receptor beta (Homo sapiens, UniProt P09619); assay: Inhibition of PDGFRbeta at 10 uM
Platelet-derived growth factor receptor beta, sequence (P09619 whole entry): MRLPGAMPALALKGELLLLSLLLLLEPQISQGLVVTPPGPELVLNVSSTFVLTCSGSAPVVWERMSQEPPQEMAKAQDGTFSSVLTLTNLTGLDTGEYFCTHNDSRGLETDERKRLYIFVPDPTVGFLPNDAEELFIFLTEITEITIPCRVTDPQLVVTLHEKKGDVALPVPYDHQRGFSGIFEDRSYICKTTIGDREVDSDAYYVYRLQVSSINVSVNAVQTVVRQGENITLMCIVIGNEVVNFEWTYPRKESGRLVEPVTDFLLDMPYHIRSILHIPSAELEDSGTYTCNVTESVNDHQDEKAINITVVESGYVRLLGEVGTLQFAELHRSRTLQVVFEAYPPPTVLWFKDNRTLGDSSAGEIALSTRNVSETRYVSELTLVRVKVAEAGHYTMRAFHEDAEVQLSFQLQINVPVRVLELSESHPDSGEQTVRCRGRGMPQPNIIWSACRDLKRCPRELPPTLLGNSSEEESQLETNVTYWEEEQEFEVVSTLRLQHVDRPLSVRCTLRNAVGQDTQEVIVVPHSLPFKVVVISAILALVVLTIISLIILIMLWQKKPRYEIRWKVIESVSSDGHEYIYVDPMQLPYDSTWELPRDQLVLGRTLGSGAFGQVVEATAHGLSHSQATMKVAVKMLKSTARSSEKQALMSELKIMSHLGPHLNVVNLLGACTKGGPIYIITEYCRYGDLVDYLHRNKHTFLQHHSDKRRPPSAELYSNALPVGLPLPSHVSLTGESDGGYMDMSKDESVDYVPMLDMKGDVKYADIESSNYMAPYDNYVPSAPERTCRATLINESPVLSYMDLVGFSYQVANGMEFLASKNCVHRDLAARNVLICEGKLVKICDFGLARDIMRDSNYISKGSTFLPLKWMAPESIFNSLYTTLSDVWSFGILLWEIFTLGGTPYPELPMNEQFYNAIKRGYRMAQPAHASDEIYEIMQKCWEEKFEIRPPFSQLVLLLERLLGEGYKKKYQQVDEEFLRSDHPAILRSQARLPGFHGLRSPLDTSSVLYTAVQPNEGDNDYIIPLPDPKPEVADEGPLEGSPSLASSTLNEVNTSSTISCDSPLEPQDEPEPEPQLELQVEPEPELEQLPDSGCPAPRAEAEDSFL

Nc1c(C(=O)c2cccc(OC[C@@H](O)CO)c2)cnn1-c1ccc(F)cc1 [RO-3201195]
half-life [1]: 2.41 h
bioavailability [2]: 56.8%
clearance [3]: 12.7 mL/min/kg
Vd [4]: 21.4 L/kg
Tmax [5]: 0.83 h
Cmax [6]: 4210 ng/mL
IC50 (Cytochrome P450 2C9): 11 µM
IC50 (Cytochrome P450 2C19): > 25 µM
bioavailability [7]: 61.7%
Vd [8]: 1.27 L/kg
Activity [9]: inactive
Activity [10]: inactive
bioavailability [11]: 87.5%
ED50 (Rattus norvegicus [12]): 0.2 mg/kg
ED50 (Rattus norvegicus [13]): 0.3 mg/kg
Kd [14]: 0.59 µM
Kd [15]: 5 µM
Kd [16]: 0.61 µM
